Measured values taken from ChEMBL document CHEMBL1133770, “Synthesis and antitumor activity of new benzoheterocyclic derivatives of distamycin A” (J Med Chem, 2000).
Values joined by “and” are separate entries in the source; they are usually repeats but may differ in a detail not shown here. Identical values can stand only once.

Assays:
L1210 [1] = assay: In vivo median survival time of treated vs untreated mice x 100 against murine L1210 leukemia cells after ip treatment on day 1 after tumor iv transplant; type: functional, Mus musculus
L1210 [2] = assay: Inhibition of growth in L1210 leukemia cells resistant to doxorubicin(DX).; type: functional, cell-based; conditions: Mus musculus
Method in brief: (§1)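 L1210 murine leukemia cells and their doxorubicin-resistant and tallimustine-resistant sublines were grown as stationary suspension in RPMI 1640 with 10% fetal calf serum, 2 mM L-glutamine, β-mercaptoethanol and antibiotics. Compounds were dissolved in DMSO at 1 mg/mL (stock) and diluted in medium. Exponentially growing cells were exposed continuously for 48 h, and survivors were counted electronically. IC50 (cell number reduced to 50% of untreated control) was taken from dose-response curves. Duplicate cultures were used, with vehicle controls.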

L1210 [3] = assay: In vivo optimal nontoxic dose against murine L1210 leukemia cells after ip treatment on day 1 after tumor ip transplant; type: functional, Mus musculus
Method in brief: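 L1210 leukemia cells (10^5/mouse) were implanted ip or iv in female mice, 10 per group. Compounds were made fresh in 10% Tween 80/90% saline and given ip or iv on day 1 after implant, over a dose-response range. […] Toxicity was judged by gross autopsy and weight loss.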

L1210 [4] = assay: In vitro antitumor activity evaluated against L1210 murine leukemia cell line; type: functional, cell-based; conditions: Mus musculus; method in brief: as §1
L1210 [5] = assay: Inhibition of growth in L1210 leukemia cells resistant to Tallimustine.; type: functional, cell-based; conditions: Mus musculus; method in brief: as §1
L1210 [6] = assay: Ratio between IC50 value on resistant cells and sensitive cells; type: functional, Mus musculus; design: reference not given here
Method in brief: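 Murine L1210 leukemia cells, parental and doxorubicin- or tallimustine-resistant sublines, were grown in stationary suspension in RPMI 1640 with 10% FCS, 2 mM glutamine, […] and antibiotics. Exponentially growing cells were exposed continuously for 48 h to graded concentrations from a 1 mg/mL DMSO stock, and survivors were counted electronically. IC50 came from dose-response curves, with duplicate cultures and at least two repeats. RI was the IC50 on resistant cells divided by the IC50 on sensitive cells.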

Estrogen receptor = Estrogen receptor (Homo sapiens, UniProt Q92731+P03372); assay: Tested for 50% inhibition of generation of Human estrogen receptor polymerase chain reaction(PCR) products; type: protein assay
L1210 [7] = assay: In vivo median survival time of treated vs untreated mice x 100 against murine L1210 leukemia cells after iv treatment on day 1 after tumor iv transplant; type: functional, Mus musculus
L1210 [8] = assay: In vivo optimal nontoxic dose against murine L1210 leukemia cells after i.v. administration day 1 after tumor i.v. inoculation.
[9] = Resistance index(RI) = Ratio between IC50 value on resistant cells and sensitive cells; type: functional
Method in brief: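 L1210/DX (doxorubicin-resistant), L1210/tallimustine-resistant and parental L1210 cells grown as stationary suspension in RPMI 1640 with 10% FCS. Compounds from 1 mg/mL DMSO stock, diluted in medium. Exponentially growing cells exposed continuously for 48 h, with duplicate cultures per concentration and vehicle controls. Survivors counted electronically; IC50 taken from dose-response curves. RI = resistant-line IC50 / parental L1210 IC50.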

Row | SMILES | T/C (L1210 [1]) | IC50 (L1210 [2]) | Optimal dose (L1210 [3]) | IC50 (L1210 [4]) | IC50 (L1210 [5]) | Resistance index (L1210 [6]) | IC50 (Estrogen receptor) | T/C (L1210 [7]) | Optimal dose (L1210 [8]) | Resistance index [9]
1 | C=C(Br)C(=O)Nc1cc(C(=O)Nc2cc(C(=O)Nc3cc(C(=O)Nc4cc(C(=O)NCCC(=N)N)n(C)c4)n(C)c3)n(C)c2)n(C)n1.Cl | 200% | 0.42 nM | 6.2 mg/kg | 13.3 nM |  |  |  |  |  | 
2 | Cl.Cn1cc(NC(=O)c2cc(NC(=O)c3cc(NC(=O)c4nc5cc(NC(=O)c6ccc(N(CCCl)CCCl)cc6)ccc5[nH]4)cn3C)cn2C)cc1C(=O)NCCC(=N)N |  | 0.42 nM |  | 1420 nM | 1.2 nM | 6.8 and 19 | 5 nM |  |  | 
3 | C=C(Br)C(=O)Nc1ccc2oc(C(=O)Nc3cc(C(=O)Nc4cc(C(=O)Nc5cc(C(=O)NCCC(=N)N)n(C)c5)n(C)c4)n(C)c3)cc2c1.Cl |  | 39 nM |  | 6.1 nM | 210 nM |  |  | 117% | 0.78 mg/kg | 
4 | C=C(Br)C(=O)Nc1ccc2[nH]c(C(=O)Nc3cc(C(=O)Nc4cc(C(=O)Nc5cc(C(=O)NCCC(=N)N)n(C)c5)n(C)c4)n(C)c3)cc2c1.Cl |  | 36 nM |  | 4.1 nM | 140 nM |  |  | 213% | 12.5 mg/kg | 
5 | C=C(Br)C(=O)Nc1cc(C(=O)Nc2cc(C(=O)Nc3cc(C(=O)Nc4cc(C(=O)NCCC(=N)N)n(C)c4)n(C)c3)n(C)c2)n(C)c1.Cl | 725% | 0.42 nM | 3.1 mg/kg |  |  |  |  | 200% | 1.6 mg/kg | 
6 | Cl.Cn1cc(NC(=O)c2cc(NC(=O)c3cc(NC(=O)c4cc5cc(NC(=O)c6ccc(N(CCCl)CCCl)cc6)ccc5o4)cn3C)cn2C)cc1C(=O)NCCC(=N)N |  | 0.42 nM |  | 43.5 nM | 1.2 nM | 6.8 and 19 |  | 150% | 6.2 mg/kg | 
7 | Cl.Cn1cc(NC(=O)c2cc(NC(=O)c3cc(NC(=O)c4cc5cc(N(CCCl)CCCl)ccc5[nH]4)cn3C)cn2C)cc1C(=O)NCCC(=N)N |  | 0.42 nM |  | 8 nM | 1.2 nM | 6.8 and 19 | 1 nM | 174% | 0.39 mg/kg | 
8 | Cl.Cn1cc(NC(=O)c2cc(NC(=O)c3cc(NC(=O)c4cc5cc(N(CCCl)CCCl)ccc5o4)cn3C)cn2C)cc1C(=O)NCCC(=N)N |  | 0.42 nM |  | 3.7 nM | 1.2 nM | 6.8 and 19 | 3 nM | 200% | 0.39 mg/kg | 
9 | Cl.Cn1cc(NC(=O)c2cc(NC(=O)c3cc(NC(=O)c4cc5cc(N(CCCl)CCCl)ccc5n4C)cn3C)cn2C)cc1C(=O)NCCC(=N)N |  | 0.42 nM |  | 14.7 nM | 1.2 nM | 6.8 and 19 | 1 nM | 457% | 1.6 mg/kg | 
10 | Cl.Cn1cc(NC(=O)c2cc(NC(=O)c3cc(NC(=O)c4cc(N(CCCl)CCCl)cn4C)cn3C)cn2C)cc1C(=O)NCCC(=N)N | 188% |  | 0.39 mg/kg | 0.081 nM |  |  |  | 133% | 0.39 mg/kg | 
11 | Cn1cc(NC(=O)c2cc(NC(=O)c3cc(NC=O)cn3C)cn2C)cc1C(=O)NCCC(=N)N [STALLIMYCIN] |  | 459000 nM |  | 10100 nM | 142000 nM |  | 20 nM |  |  | 
12 | C=C(Br)C(=O)Nc1cc(C(=O)Nc2cc(C(=O)Nc3cc(C(=O)NCCC(=N)N)n(C)c3)n(C)c2)n(C)c1.Cl |  |  |  |  | 1.2 nM | 68 and 156 |  |  |  | 
13 | Cl.Cn1cc(NC(=O)c2cc(NC(=O)c3cc(NC(=O)/C=C/c4ccc(N(CCCl)CCCl)cc4)cn3C)cn2C)cc1C(=O)NCCC(=N)N |  |  |  |  |  |  |  | 267% | 6.2 mg/kg | 
14 | Cl.Cn1cc(NC(=O)c2cc(NC(=O)c3cc(NC(=O)c4ccc(N(CCCl)CCCl)cc4)cn3C)cn2C)cc1C(=O)NCCC(=N)N [TALLIMUSTINE CHLORIDE] |  |  | 3.1 mg/kg |  |  |  |  | 133% | 3.1 mg/kg | 
15 | C=C(Br)C(=O)Nc1cn(C)c(C(=O)Nc2cc(C(=O)Nc3cc(C(=O)Nc4cc(C(=O)NCCC(=N)N)n(C)c4)n(C)c3)n(C)c2)n1.Cl | 163% | 0.42 nM | 6.2 mg/kg | 46.9 nM | 1.2 nM | 15.5 and 13.9 |  |  |  | 
16 | Cl.Cn1cc(NC(=O)c2cc(NC(=O)c3cc(N(CCCl)CCCl)cn3C)cn2C)cc1C(=O)NCCC(=N)N | 138% |  | 1.6 mg/kg | 3.9 nM |  |  |  | 117% | 0.78 mg/kg | 
17 | Cn1cc(NC(=O)c2cc(NC(=O)c3cc(NC(=O)c4cc(NC=O)cn4C)cn3C)cn2C)cc1C(=O)NCCC(=N)N |  | 0.42 nM |  |  | 1.2 nM |  |  |  |  | 
18 | C=C(Br)C(=O)Nc1ccc2c(c1)cc(C(=O)Nc1cc(C(=O)Nc3cc(C(=O)NCCC(=N)N)n(C)c3)n(C)c1)n2C.Cl |  | 41 nM |  | 15.3 nM | 150 nM |  |  | 133% | 3.1 mg/kg | 
19 | Cl.Cn1cc(NC(=O)c2cc(NC(=O)c3cc(NC(=O)c4cc(NC(=O)c5ccc(N(CCCl)CCCl)cc5)cn4C)cn3C)cn2C)cc1C(=O)NCCC(=N)N |  |  |  |  | 1.2 nM | 19 |  |  | 0.4 mg/kg | 
20 | Cl.Cn1cc(NC(=O)c2cc(NC(=O)c3cc(NC(=O)c4nc(NC(=O)c5ccc(N(CCCl)CCCl)cc5)cn4C)cn3C)cn2C)cc1C(=O)NCCC(=N)N | 125% | 0.42 nM |  | 2370 nM | 5 nM | 2 and 2.1 |  |  |  | 
21 | Cl.Cn1cc(NC(=O)c2cc(NC(=O)c3cc(NC(=O)c4cc5cc(NC(=O)c6ccc(N(CCCl)CCCl)cc6)ccc5n4C)cn3C)cn2C)cc1C(=O)NCCC(=N)N |  | 0.42 nM |  | 61.7 nM | 1.2 nM |  | 5 nM | 183% | 25 mg/kg | 6.8 and 19
22 | Cl.Cn1cc(NC(=O)c2cc(NC(=O)c3cc(NC(=O)c4cc(NC(=O)c5ccc(N(CCCl)CCCl)cc5)nn4C)cn3C)cn2C)cc1C(=O)NCCC(=N)N | 144% | 0.42 nM | 3.1 mg/kg | 34.5 nM | 10.4 nM | 326.2 and 302.3 |  |  |  | 
23 | C=C(Br)C(=O)Nc1ccc2c(c1)cc(C(=O)Nc1cc(C(=O)Nc3cc(C(=O)Nc4cc(C(=O)NCCC(=N)N)n(C)c4)n(C)c3)n(C)c1)n2C.Cl |  | 43 nM |  | 2.4 nM | 150 nM |  |  | 192% | 6.2 mg/kg | 
24 | Cl.Cn1cc(NC(=O)c2cc(NC(=O)c3cc(NC(=O)c4cc5cc(NC(=O)c6ccc(N(CCCl)CCCl)cc6)ccc5[nH]4)cn3C)cn2C)cc1C(=O)NCCC(=N)N |  | 0.54 nM |  | 95.3 nM | 0.88 nM | 5.7 and 9.2 | 7.5 nM | 163% | 3.1 mg/kg | 
